According to ChEMBL document CHEMBL1148007, “Synthesis of new S-derivatives of clubbed triazolyl thiazole as anti-Mycobacterium tuberculosis agents” (Bioorg Med Chem, 2007):

Assays:
[1] = system: Salmonella typhi; assay: Antibacterial activity against Salmonella typhi at 50 to 100 uM after 24 hrs by well diffusion method; format: functional, Salmonella enterica subsp. enterica serovar Typhi; set-up: unit not given here
Outline: (§1)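 Nutrient agar plates with 10 mm wells cut by cork borer; 24-h subcultured bacteria swabbed on. Compounds dissolved in chloroform, 50 to 100 μM added to wells, gentamycin as standard. Incubated 24 h at 24–28 °C; inhibition zone diameter measured and converted to percent inhibition.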

[2] = system: Staphylococcus aureus; assay: Antibacterial activity against Staphylococcus aureus at 50 to 100 uM after 24 hrs by well diffusion method; format: functional; outline: as §1
[3] = Cytotoxicity against Vero-C1008 cells at 6.25 to 50 ug/mL by neutral red uptake assay; format: cell-based; settings: chlorocebus sabaeus
Outline: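 Vero-C-1008 cells exposed to 6.25 to 50 μg/mL compound; viability read by neutral red uptake.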

[4] = system: Mycobacterium tuberculosis; assay: Antitubercular activity against Mycobacterium tuberculosis H37Rv at 6.25 ug/mL by MABA assay; format: functional; settings: read-out: GI
Outline: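 Primary screen against M. tuberculosis H37Rv (ATCC 27294) in BACTEC 12B medium by broth microdilution Microplate Alamar Blue Assay; fluorescent compounds run instead in BACTEC 460 radiometric system. Compounds above 95% inhibition counted active.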

[5] = system: Escherichia coli; assay: Antibacterial activity against Escherichia coli at 50 to 100 uM after 24 hrs by well diffusion method; format: functional; outline: as §1
[6] = system: Mycobacterium tuberculosis; assay: Antitubercular activity against Mycobacterium tuberculosis H37Rv by MABA assay; format: functional
Outline: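 Actives re-tested at lower concentrations against H37Rv (ATCC 27294) in BACTEC 12B medium by Microplate Alamar Blue Assay. MIC taken as lowest concentration giving […] fluorescence reduction versus controls; rifampin reference.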

[7] = system: Pseudomonas aeruginosa; assay: Antibacterial activity against Pseudomonas aeruginosa at 50 to 100 uM after 24 hrs by well diffusion method; format: functional; outline: as §1

SMILES | Inhibition [1] | inhibition zone [2] [mm] | Activity [3] | inhibition of growth at 6.25 µg/mL [4] [%] | inhibition zone [5] [mm] | MIC [6] | inhibition zone [7] [mm]
N#CCSc1nnc(Cc2csc(NC(=O)c3ccccc3)n2)n1NC(=O)c1ccc(Cl)cc1 | 19 | 31 | Non-toxic | 96 | 27 | 3.13 µM | 27
O=C(CSc1nnc(Cc2csc(NC(=O)CCl)n2)n1NC(=O)c1ccc(Cl)cc1)N/N=C/c1ccccc1 | 17 | 24 | Non-toxic | 96 | 19 | 3.13 µM | 19
NNC(=O)CSc1nnc(Cc2csc(NC(=O)CCl)n2)n1NC(=O)c1cccc([N+](=O)[O-])c1 | 18 | 29 | Non-toxic | 96 | 19 | 6.25 µM | 20
CC(=O)Nc1nc(Cc2nnc(S)n2NC(=O)c2cccc([N+](=O)[O-])c2)cs1 | 12 | 16 | Non-toxic | 100 | 12 | 6.25 µM | 16
NNC(=O)CSc1nnc(Cc2csc(NC(=O)c3ccccc3)n2)n1NC(=O)c1ccc(Cl)cc1 | 24 | 32 | Non-toxic | 96 | 26 | 6.25 µM | 32
O=C(Nc1nc(Cc2nnc(S)n2NC(=O)c2ccc(Cl)cc2)cs1)c1ccccc1 | 18 | 16 | Non-toxic | 96 | 10 | 6.25 µM | 10
CC(=O)Nc1nc(Cc2nnc(SCC#N)n2NC(=O)c2ccc(Cl)cc2)cs1 | 24 | 28 | Non-toxic | 96 | 23 | 3.13 µM | 20
N#CCSc1nnc(Cc2csc(NC(=O)c3ccccc3)n2)n1NC(=O)c1cccc([N+](=O)[O-])c1 | 17 | 28 | Non-toxic | 96 | 22 | < 6.25 µg/mL | 24
CC(=O)Nc1nc(Cc2nnc(SCC(=O)NN)n2NC(=O)c2cccc([N+](=O)[O-])c2)cs1 | 17 | 19 | Non-toxic | 100 | 22 | 6.25 µM | 23
N#CCSc1nnc(Cc2csc(NC(=O)CCl)n2)n1NC(=O)c1cccc([N+](=O)[O-])c1 | 24 | 24 | Non-toxic | 100 | 19 | < 6.25 µg/mL | 24
CC(=O)Nc1nc(Cc2nnc(S)n2NC(=O)c2ccc(Cl)cc2)cs1 | 16 | 16 | Non-toxic | 96 | 20 | 6.25 µM | 16
O=C(O)CCNc1nc(Cc2nnc(S)n2NC(=O)c2cccc([N+](=O)[O-])c2)cs1 | 19 | 28 | Non-toxic | 96 | 18 | 6.25 µM | 25
O=C(CCl)Nc1nc(Cc2nnc(S)n2NC(=O)c2cccc([N+](=O)[O-])c2)cs1 | 16 | 22 | Non-toxic | 96 | 20 | 6.25 µM | 22
O=C(CSc1nnc(Cc2csc(NC(=O)c3ccccc3)n2)n1NC(=O)c1ccc(Cl)cc1)N/N=C/c1ccccc1 | 21 | 21 | Non-toxic | 96 | 23 | 3.13 µM | 24
CC(=O)Nc1nc(Cc2nnc(S)n2N)cs1 | 24 | 28 | Non-toxic | 96 | 22 | < 6.25 µg/mL | 27
O=C(Nc1nc(Cc2nnc(S)n2NC(=O)c2cccc([N+](=O)[O-])c2)cs1)c1ccccc1 | 12 | 11 | Non-toxic | 96 | 16 | 6.25 µM | 24
O=C(O)CCNc1nc(Cc2nnc(S)n2NC(=O)c2ccc(Cl)cc2)cs1 | 22 | 11 | Non-toxic | 96 | 15 | 6.25 µM | 17
N#CCSc1nnc(Cc2csc(NCCC(=O)O)n2)n1NC(=O)c1cccc([N+](=O)[O-])c1 | 24 | 25 | Non-toxic | 96 | 24 | < 6.25 µg/mL | 23
Nn1c(S)nnc1Cc1csc(NC(=O)c2ccccc2)n1 | 14 | 22 | Non-toxic | 96 | 18 | 6.25 µM | 20
CC(=O)Nc1nc(Cc2nnc(SCC(=O)NN)n2NC(=O)c2ccc(Cl)cc2)cs1 | 14 | 16 | Non-toxic | 96 | 12 | 6.25 µM | 16
CC(=O)Nc1nc(Cc2nnc(SCC(=O)N/N=C/c3ccccc3)n2NC(=O)c2ccc(Cl)cc2)cs1 | 20 | 25 | Non-toxic | 96 | 20 | 3.13 µM | 20
NNC(=O)CSc1nnc(Cc2csc(NC(=O)CCl)n2)n1NC(=O)c1ccc(Cl)cc1 | 12 | 16 | Non-toxic | 96 | 12 | 6.25 µM | 18
NNC(=O)CSc1nnc(Cc2csc(NC(=O)c3ccccc3)n2)n1NC(=O)c1cccc([N+](=O)[O-])c1 | 20 | 28 | Non-toxic | 100 | 17 | 6.25 µM | 24
O=C(O)CCNc1nc(Cc2nnc(SCC(=O)N/N=C/c3ccccc3)n2NC(=O)c2ccc(Cl)cc2)cs1 | 22 | 22 | Non-toxic | 96 | 18 | 3.13 µM | 27
O=C(CSc1nnc(Cc2csc(NC(=O)CCl)n2)n1NC(=O)c1cccc([N+](=O)[O-])c1)N/N=C/c1ccccc1 | 25 | 31 | Non-toxic | 100 | 26 | 1.56 µM | 30
O=C(CSc1nnc(Cc2csc(NC(=O)c3ccccc3)n2)n1NC(=O)c1cccc([N+](=O)[O-])c1)N/N=C/c1ccccc1 | 24 | 32 | Non-toxic | 96 | 25 | 0.39 µM | 30
